Bioassay records as filed in PubChem BioAssay.
OXTR potentiator: potentiators of human oxytocin receptor | CHO-OTR cells, Fluo-8 calcium fluorescence, potentiator mode; 0% = oxytocin EC15, 100% = EC100 | activation, % at 3 µM | 320,000 tested, 0.061% active;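 active means activation above that plate's cutoff, the mean activation of tested compounds plus 3 SD, cut at about 6.6% in these data, passing the limit was not always enough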;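 further: 100% uses oxytocin at 75 nM as the full agonist control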
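Material: human OTR in CHO cells. Compound: 3.0 µM, one dose. Timing: compound 6 min at room temperature before oxytocin, 100 s read. Evaluation: % activation of max/min ratio relative to oxytocin controls. Replication: single well per compound, singlicate. Signal: Fluo-8 calcium dye fluorescence.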
TRPN1 ag: activates the zebrafish TRPN1 channel; activation, % at 3 µM; HEK293 zebrafish TRPN1-YFP, Fluo-8 calcium fluorescence; 100% = response to 87 µM carbachol; AID 1424; 220,000 tested, 0.18% active;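 active means activation above its plate's cutoff, the mean activation of test wells on that plate plus 3 SD, cut at about 19% in these data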;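 further: 0% = DMSO alone and 100% = 87 µM carbachol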
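Material: zebrafish TRPN1-YFP in HEK293 cells; Doses: single test compound dose, 3 µM nominal, 0.3% DMSO; Timing: dye loading 1 h at 37 °C, then 30 min room temperature; Technique: intracellular calcium fluorescence with Fluo-8; Benchmarks: high carbachol 87 µM, low DMSO alone.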
V1R ag counter: activates human V1a receptor in oxytocin agonist counter-screen; CHO-V1R cells, Fluo-8 calcium fluorescence, agonist mode; 0% DMSO, 100% 3 nM vasopressin; activation, % at 3 µM; 320,000 tested, 0.25% active; AID 2797;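 active means activation above the mean activation of all tested compounds plus 3 SD, per screening run, cut at about 20% in these data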;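 further: signal is peak over basal fluorescence ratio across a 100 second FLIPR read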
Target sequence (P37288 whole entry, looked up): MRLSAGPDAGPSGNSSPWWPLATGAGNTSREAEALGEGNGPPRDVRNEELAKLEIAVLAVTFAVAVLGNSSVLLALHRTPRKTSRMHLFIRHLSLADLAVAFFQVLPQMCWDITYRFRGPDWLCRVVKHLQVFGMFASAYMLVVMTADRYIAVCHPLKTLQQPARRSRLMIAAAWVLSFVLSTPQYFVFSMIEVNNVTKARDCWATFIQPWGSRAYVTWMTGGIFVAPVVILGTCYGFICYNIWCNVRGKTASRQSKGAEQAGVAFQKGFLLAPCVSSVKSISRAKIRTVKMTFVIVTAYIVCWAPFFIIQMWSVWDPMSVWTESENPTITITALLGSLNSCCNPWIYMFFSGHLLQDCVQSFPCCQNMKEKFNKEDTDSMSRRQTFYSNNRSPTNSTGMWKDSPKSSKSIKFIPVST
TRPML3 ag: human mucolipin-3 channel agonism; Q8TDD5; HEK293 TRPML3-YFP, Fluo-8 calcium fluorescence; 100% = the carbachol control signal; activation, % at 3 µM; 220,000 tested, 0.29% active; AID 1448;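 active means activation above its plate's cutoff, the mean activation of the plate's test wells plus 3 SD, cut at about 12% in these data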;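 further: 0% = DMSO only wells and 100% = carbachol wells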
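system = HEK293 cells stably carrying human TRPML3-YFP | doses = one concentration, 3 µM nominal, 0.3% DMSO | timing = dye loading 1 h 37 °C then 30 min ambient, 125 s read | detection = Fluo-8 calcium dye fluorescence, ex 470-495, em 515-575 nm | benchmarks = high control carbachol 87 µM, low control DMSO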
OXTR agonist: agonists of human oxytocin receptor; P30559; CHO-OTR cells, Fluo-8 calcium fluorescence; normalized: DMSO 0%, oxytocin 100%; activation, % at 3 µM; 320,000 tested, 0.32% active; AID 2435;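 active means activation above the mean of all tested compounds plus 3 SD, cutoff set per screening run, cut at about 20% in these data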;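 further: peak over basal fluorescence ratio from a 100 s FLIPR kinetic read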
* marks the source's active call; other numbers are inactive results; nt = not tested or not shown. Shown are actives, neighbours in structure and some others; about 0.58% of the full set was active somewhere.

SMILES	OXTR potentiator	TRPN1 ag	V1R ag counter	TRPML3 ag	OXTR agonist
O=C(Nc1cccc([N+](=O)[O-])c1)Nc1cccs1	-38	20*	10	13*	17
CCOc1cc(/C=N/N2CCOCC2)ccc1OCc1ccc(C(=O)OC)o1	-7	382*	-1	144*	-2
CN1/C(=C\C=C2/C(=O)Oc3ccccc3C2=O)C(C)(C)c2ccccc21	-12	154*	261*	130*	367*
CC1(c2ccccc2Cl)NC(=O)N(CC(=O)Nc2ccc3c(c2)OCO3)C1=O (stereo unspecified)	-6	0	0	-1	-1
COc1ccc(-c2csc(NC(=O)c3ccccc3F)n2)cc1	-11	nt	1	nt	-1
COCC(=O)Nc1cc(Cl)ccc1C	-2	1	0	0	0
O=C(COC(=O)CNS(=O)(=O)c1cc(C(F)(F)F)ccc1Cl)NC1CC1	2	nt	2	nt	2
CC(C)[C@H](NS(=O)(=O)c1cccc(C(F)(F)F)c1)C(=O)OCC(=O)NC(=O)NCc1ccco1	-11	nt	4	nt	4
COC(=O)c1ccc(NC(=O)Nc2cccc(F)c2)cc1	-16	19*	13	10	13
Cc1ccc(C(=O)Nc2ccccc2C(=O)Nc2ccccn2)cc1Cl	-4	nt	1	nt	-1
CC(C)Oc1ccc(OCCSc2nc3ccccc3n2CC(=O)O)cc1	-7	nt	0	nt	0
COc1ccc(C2C=C(c3ccccc3)Nc3nc(CCCO)nn32)cc1 (stereo unspecified)	-15	0	-1	0	-1
CC(C)(C)C(=O)NC(=S)NNC(=O)c1sc2ccccc2c1Cl	-21	49*	112*	23*	99*
N=c1c2c(-c3ccccc3)c(-c3ccccc3)n(Cc3ccco3)c2ncn1Cc1ccco1	-30	3	36*	2	36*
COc1ccc(CN(C2CCCCC2C)S(=O)(=O)c2ccc(S(=O)(=O)N(C)C)cc2)cc1OC (stereo unspecified)	-9	39*	1	145*	2
O=C(Nc1ccc(NC(=O)c2ccc(Cl)c(S(=O)(=O)N3CCOCC3)c2)cc1)c1ccccc1	-5	nt	1	nt	1
C#CCOCCOCCOCCNc1nc(N2CCN(C(=O)CCCCCCCCCCNC(=O)Cn3cc(CCCCCN)nn3)CC2)nc(N2CCN(C(=O)CCCCCCCCCCNC(=O)[C@H](CO)n3cc(CCCCCN)nn3)CC2)n1	-15	nt	26*	nt	25*
Cc1ccc(NS(=O)(=O)c2ccc(C(=O)N3CC(C)CC(C)C3)cc2)cc1 (stereo unspecified)	-22	nt	43*	nt	69*
Cc1nnsc1C(=O)N/N=C/c1ccc2ccccc2c1O	-13	3	47*	2	67*
CCOc1cccc(-c2c(C(=O)N/N=C(\C)c3cccs3)nnn2-c2nonc2N)c1	-11	nt	36*	nt	36*
CCN1/C(=C/c2ccc3cc(C)ccc3[n+]2CC)Sc2cc(C)c(C)cc21	nt	49*	nt	20*	nt
O=C(O)c1cc2c(cc1Br)OCCCO2	-5	19*	0	0	0
O=C(O)c1cccc(-c2ccc(/C=N/Nc3ccc([N+](=O)[O-])cc3)o2)c1	-9	24*	34*	11	26*
O=C(CCCCCNC(=O)N1CCn2c1nc1ccccc12)NCc1ccccc1Cl	-2	nt	1	nt	-3
Brc1ccccc1CN1CCN(Cc2c[nH]c3ccccc23)CC1	-12	nt	2	nt	5
SMILES	OXTR potentiator	TRPN1 ag	V1R ag counter	TRPML3 ag	OXTR agonist
c1ccc(CNc2ncnc3c2cnn3Cc2ccccc2)cc1	-13	6	21*	2	25*
COc1ccccc1CN(C)C(=O)c1cccc(S(=O)(=O)N2CCCc3ccccc32)c1	-8	nt	1	nt	-2
O=C(CCS(=O)(=O)c1ccccc1Cl)NC1CCCCCC1	1	nt	0	nt	0
Clc1ccc(-c2nnc(SCc3nc(-c4ccccc4)no3)o2)cc1	-8	1	2	0	-1
O=C(CCNS(=O)(=O)c1ccc(F)c(Cl)c1)NCc1ccccc1F	-4	nt	0	nt	2
COc1cc(/C=C/C(=O)OCC(=O)Nc2ccc([N+](=O)[O-])cc2)ccc1O	-8	13	30*	5	21*
COc1ccc(-[n+]2c(C)cc(/C=C3\Sc4ccccc4N3C)cc2C)cc1	-20	19*	13	7	15
CCc1ccc(O)c(N=Cc2cccc(C)c2O)c1	-8	1	-1	0	0
CCc1ccc(-c2nc(CN3CCC(C(=O)N4CCN(c5ccccc5)CC4)CC3)c(C)o2)cc1	-11	3	34*	4	29*
COc1ccc2ccccc2c1/C=N/NC(=O)c1cccc(Br)c1	-4	1	0	1	-2
C#CCOCCOCCOCCNc1nc(N2CCN(C(=O)CCCCCCCCCCNC(=O)[C@H]([C@@H](C)CC)n3cc(CCCCN=C(N)N)nn3)CC2)nc(N2CCN(C(=O)CCCCCCCCCCNC(=O)[C@H](CO)n3cc(CCCCCN)nn3)CC2)n1	-19	nt	6	nt	-1
CCc1cccc(CN2CCC(CNC(=O)Nc3ccc(Cl)cc3)CC2)c1	-12	3	4	2	7
COc1ccc(C2C=C(c3cccs3)Nc3nc(CCCO)nn32)cc1 (stereo unspecified)	-4	3	51*	1	47*
O=C(CCl)Nc1ncc(S(=O)(=O)c2ccc([N+](=O)[O-])cc2)s1	-3	nt	3	nt	5
CCN1/C(=C/c2ccc3cc(C)cc(C)c3[n+]2CC)Sc2cc(C)ccc21	nt	50*	nt	15*	nt
C#CCOCCOCCOCCNc1nc(N2CCN(C(=O)CCCCCCCCCCNC(=O)[C@H]([C@@H](C)CC)n3cc(CCCCCN)nn3)CC2)nc(N2CCN(C(=O)CCCCCCCCCCNC(=O)[C@@H]([C@H](C)CC)n3cc(CCCCCN)nn3)CC2)n1	-16	nt	27*	nt	19
CC(=O)c1ccc(COC(=O)c2cc3ccccc3oc2=O)cc1	-6	nt	-1	nt	-1
CCOC(=O)Cn1ccc(NC(=O)c2ccc(F)cc2)n1	-7	nt	2	nt	0
O=c1c2cc(NC(=S)NCCN3CCCCCC3)ccc2nc2n1CCCCC2	-4	-1	0	1	-1
